From ChEMBL document CHEMBL1154137, “Monodictyochromes A and B, dimeric xanthone derivatives from the marine algicolous fungus Monodictys putredinis” (J Nat Prod, 2008)
Calls of active or inactive are those of the source. No cut-off for these calls is given here.

Assays:
Escherichia coli = assay: Antibacterial activity against Escherichia coli at 1 mg/ml by agar diffusion assay; format: functional, organism-based
How it was run: (§1)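 Agar diffusion assay with test solution at 1 mg/mL. Organisms: bacteria Bacillus megaterium and Escherichia coli; fungi Microbotryum violaceum, Eurotium rubrum and Mycotypha microspora; green microalga Chlorella fusca.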

[1] = Antioxidant activity assessed as superoxide anion radical scavenging activity up to 50 uM; format: functional
How it was run: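 Superoxide anion radicals generated by xanthine oxidase oxidising hypoxanthine to uric acid. Scavenging tested at concentrations up to 50 µM.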

Priestia megaterium = assay: Antibacterial activity against Bacillus megaterium at 1 mg/ml by agar diffusion assay; format: functional, organism-based; how it was run: as §1
[2] = Inhibition of CYP1A in beta-naphthoflavone-stimulated rat […] cells assessed as dealkylation of 3-cyano-7-ethoxycoumarin to 3-cyano-7-hydroxyciumarin; format: ADME, cell-based; conditions: for IC50: Rattus norvegicus; for Activity: rat
How it was run: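 Rat hepatoma H4IIE cells induced with β-naphthoflavone, then homogenised. CYP1A activity measured as dealkylation of 3-cyano-7-ethoxycoumarin to fluorescent 3-cyano-7-hydroxycoumarin, over a dose range. α-Naphthoflavone serves as positive control. IC50 is given as mean ± SD, n = 3.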

[3] = molecular target: T1, Quinone oxidoreductase (Mus musculus) (UniProt P47199); assay: Ratio of compound to sulforaphane level required to double NADPH-quinone reductase activity in mouse Hepa-1c1c7 cells; format: cell-based
T1 sequence (whole entry): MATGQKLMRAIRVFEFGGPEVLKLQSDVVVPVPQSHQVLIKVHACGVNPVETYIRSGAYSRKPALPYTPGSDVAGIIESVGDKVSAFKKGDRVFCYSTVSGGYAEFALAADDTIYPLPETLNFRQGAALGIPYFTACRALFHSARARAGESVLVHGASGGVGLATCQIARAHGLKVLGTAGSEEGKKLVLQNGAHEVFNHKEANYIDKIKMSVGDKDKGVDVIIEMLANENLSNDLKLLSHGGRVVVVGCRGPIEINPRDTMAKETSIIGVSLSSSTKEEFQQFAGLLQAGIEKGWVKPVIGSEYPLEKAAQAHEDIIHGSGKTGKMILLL

[4] = Antioxidant activity assessed as AAPH radical scavenging activity at 1 uM; format: functional
How it was run: (§2)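 Oxygen radical absorbance capacity (ORAC) assay. AAPH generates peroxyl radicals, and trolox, the water-soluble vitamin E analogue, serves as reference. Compounds tested at 1 µM.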

[5] = molecular target: Prostaglandin G/H synthase 1 (Homo sapiens) (UniProt P23219); assay: Inhibition of COX1 at 100 uM
How it was run: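 COX-1 enzymatic activity used as a marker of tumour promotion. Compounds tested at 100 µM.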

Aspergillus ruber = assay: Antifungal activity against Eurotium rubrum at 1 mg/ml by agar diffusion assay; format: functional, organism-based; how it was run: as §1
[Chlorella] fusca = Antialgal activity against Chlorella fusca at 1 mg/ml by agar diffusion assay; format: functional, organism-based; conditions: Scenedesmus fuscus; how it was run: as §1
Mycotypha microspora = assay: Antifungal activity against Mycotypha microspora at 1 mg/ml by agar diffusion assay; format: functional, organism-based; how it was run: as §1
[6] = Cytotoxicity against mouse Hepa-1c1c7 cells by MTT assay; format: cell-based
[7] = test system: Radical scavenging activity; assay: Antioxidant activity assessed as DPPH radical scavenging activity up to 250 uM; format: functional
Microbotryum violaceum = assay: Antifungal activity against Microbotryum violaceum at 1 mg/ml by agar diffusion assay; format: functional, organism-based; how it was run: as §1
Aromatase = molecular target: T2, Aromatase (Homo sapiens, UniProt P11511); assay: Inhibition of human recombinant aromatase; conditions: for Activity: human
T2 sequence (P11511 whole entry): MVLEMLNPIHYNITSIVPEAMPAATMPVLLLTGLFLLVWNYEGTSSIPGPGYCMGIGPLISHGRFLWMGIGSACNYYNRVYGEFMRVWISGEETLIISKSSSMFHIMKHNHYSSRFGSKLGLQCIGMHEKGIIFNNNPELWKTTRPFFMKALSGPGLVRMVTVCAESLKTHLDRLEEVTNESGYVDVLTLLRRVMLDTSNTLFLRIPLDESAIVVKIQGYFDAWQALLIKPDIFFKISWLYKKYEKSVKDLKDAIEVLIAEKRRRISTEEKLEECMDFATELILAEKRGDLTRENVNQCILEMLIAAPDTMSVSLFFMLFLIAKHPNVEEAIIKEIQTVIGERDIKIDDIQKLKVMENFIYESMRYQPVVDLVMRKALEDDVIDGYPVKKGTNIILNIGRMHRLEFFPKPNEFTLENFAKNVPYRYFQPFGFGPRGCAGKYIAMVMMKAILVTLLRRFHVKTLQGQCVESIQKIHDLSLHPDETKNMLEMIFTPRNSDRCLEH
How it was run: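 Human recombinant CYP19 (aromatase) with O-benzylfluorescein benzyl ester (DBF) as substrate.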

[8] = Antioxidant activity assessed as AAPH radical scavenging activity; format: functional; how it was run: as §2

Sequence of Prostaglandin G/H synthase 1 (Homo sapiens) (P23219 whole entry): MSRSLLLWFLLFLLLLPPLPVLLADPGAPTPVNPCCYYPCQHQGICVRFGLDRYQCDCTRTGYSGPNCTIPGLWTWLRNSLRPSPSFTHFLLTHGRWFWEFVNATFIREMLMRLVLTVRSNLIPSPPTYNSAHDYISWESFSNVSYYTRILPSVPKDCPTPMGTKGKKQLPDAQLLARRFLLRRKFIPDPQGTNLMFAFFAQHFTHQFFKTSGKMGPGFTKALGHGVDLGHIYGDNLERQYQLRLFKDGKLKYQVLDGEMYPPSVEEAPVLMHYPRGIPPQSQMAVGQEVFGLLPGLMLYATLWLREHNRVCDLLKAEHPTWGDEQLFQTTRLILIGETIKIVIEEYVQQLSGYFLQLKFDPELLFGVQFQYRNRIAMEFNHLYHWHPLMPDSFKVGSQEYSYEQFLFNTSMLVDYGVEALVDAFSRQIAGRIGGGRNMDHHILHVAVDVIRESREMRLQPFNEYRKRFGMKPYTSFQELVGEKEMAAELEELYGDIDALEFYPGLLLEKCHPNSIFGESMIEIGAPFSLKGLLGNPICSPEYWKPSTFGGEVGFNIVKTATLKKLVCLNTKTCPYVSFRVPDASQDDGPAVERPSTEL

IC50 [2] [µM]	Activity [2]	Ratio [3]	inhibition [5] [%]	IC50 (Aromatase) [µM]	Activity (Aromatase)	Compound	Activity (Escherichia coli)	Activity [1]	Activity (Priestia megaterium)	Activity [4]	Activity (Aspergillus ruber)	Activity ([Chlorella] fusca)	Activity (Mycotypha microspora)	IC50 [6] [µM]	Activity [7]	Activity (Microbotryum violaceum)	Activity [8]
5.3	Dose-dependent effect	100	< 50	24.4	Dose-dependent effect	Cc1cc(O)c2c(c1-c1ccc3c(c1O)C(=O)C[C@](C)([C@@H]1OC(=O)C[C@@H]1C)O3)O[C@](C)([C@@H]1OC(=O)C[C@H]1O)CC2=O [MONODICTYOCHROMONE A]	inactive	inactive	inactive	Active	inactive	inactive	inactive	> 50	inactive	inactive	
						Cc1c(C)c2c(c(C)c1O)CCC(C)(C(=O)O)O2 (stereo not drawn)											Active
7.5	Dose-dependent effect	100	< 50	16.5	Dose-dependent effect	Cc1cc2c(c(O)c1-c1ccc3c(c1O)C(=O)C[C@](C)([C@@H]1OC(=O)C[C@@H]1C)O3)C(=O)C[C@@](C)([C@@H]1OC(=O)C[C@H]1O)O2 [MONODICTYOCHROMONE B]	inactive	inactive	inactive	Active	inactive	inactive	inactive	> 50	inactive	inactive	
